Source: ChEMBL document CHEMBL2346608, “New annelated thieno[2,3-e][1,2,3]triazolo[1,5-a]pyrimidines, with potent anticancer activity, designed through VLAK protocol” (2013)

Legend:
Format in all cases: functional
DU-145 = assay: Antiproliferative activity against human DU145 cells after 48 hrs by sulforhodamine B assay; details: DU-145, 48 h
Summary of the method: (§1)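 Cells grown in RPMI 1640 with 5% FBS and 2 mM L-glutamine, plated at 5000–40,000 cells/well and preincubated 24 h at 37 °C, 5% CO2. Five drug concentrations (10-fold or ½-log dilutions from DMSO stocks) applied for 48 h. TCA-fixed (final 10% adherent, 16% suspension), SRB-stained, A515 read. Growth versus time-zero and control wells gave GI50, TGI, LC50.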

[1] = Antiproliferative activity against human EKVX cells after 48 hrs by sulforhodamine B assay; summary of the method: as §1
NCI-H522 = assay: Antiproliferative activity against human NCI-H522 cells after 48 hrs by sulforhodamine B assay; details: NCI-H522, 48 h; summary of the method: as §1
COLO 205 = assay: Antiproliferative activity against human COLO205 cells after 48 hrs by sulforhodamine B assay; details: COLO 205, 48 h; summary of the method: as §1
OVCAR-4 = assay: Antiproliferative activity against human OVCAR4 cells after 48 hrs by sulforhodamine B assay; details: OVCAR-4, 48 h; summary of the method: as §1
Malme-3M = assay: Antiproliferative activity against human MALME-3M cells after 48 hrs by sulforhodamine B assay; summary of the method: as §1
CCRF-CEM = assay: Antiproliferative activity against human CCRF-CEM cells after 48 hrs by sulforhodamine B assay; summary of the method: as §1
MCF7 = assay: Antiproliferative activity against human MCF7 cells after 48 hrs by sulforhodamine B assay; details: MCF7, 48 h; summary of the method: as §1
UO-31 = assay: Antiproliferative activity against human UO31 cells after 48 hrs by sulforhodamine B assay; details: UO-31, 48 h
Summary of the method: (§2)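 Cells in RPMI 1640 with 5% FBS and 2 mM L-glutamine were seeded at 5000–40,000/well according to doubling time and preincubated 24 h at 37 °C in 5% CO2. Time-zero plates were TCA-fixed when drug was added. Five 10-fold or ½-log dilutions from DMSO stocks were added for 48 h. After SRB staining, A515 was read and GI50 derived from [(Ti−Tz)/(C−Tz)]×100 = 50.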

U-251 = assay: Antiproliferative activity against human U251 cells after 48 hrs by sulforhodamine B assay; details: U-251, 48 h; summary of the method: as §2
HCT-15 = assay: Antiproliferative activity against human HCT15 cells after 48 hrs by sulforhodamine B assay; details: HCT-15, 48 h; summary of the method: as §1
SF-295 = assay: Antiproliferative activity against human SF295 cells after 48 hrs by sulforhodamine B assay; details: SF-295, 48 h; summary of the method: as §1
HOP-62 = assay: Antiproliferative activity against human HOP62 cells after 48 hrs by sulforhodamine B assay; details: HOP-62, 48 h; summary of the method: as §1
RPMI-8226 = assay: Antiproliferative activity against human RPMI8226 cells after 48 hrs by sulforhodamine B assay; details: RPMI-8226, 48 h; summary of the method: as §1
HT-29 = assay: Antiproliferative activity against human HT-29 cells after 48 hrs by sulforhodamine B assay; details: HT-29, 48 h; summary of the method: as §1
MDA-MB-468 = assay: Antiproliferative activity against human MDA-MB-468 cells after 48 hrs by sulforhodamine B assay; details: MDA-MB-468, 48 h; summary of the method: as §1
K562 = assay: Antiproliferative activity against human K562 cells after 48 hrs by sulforhodamine B assay; details: K562, 48 h; summary of the method: as §1
A498 = assay: Antiproliferative activity against human A498 cells after 48 hrs by sulforhodamine B assay; details: A498, 48 h; summary of the method: as §1
ACHN = assay: Antiproliferative activity against human ACHN cells after 48 hrs by sulforhodamine B assay; summary of the method: as §1
MOLT-4 = assay: Antiproliferative activity against human MOLT4 cells after 48 hrs by sulforhodamine B assay; details: MOLT-4, 48 h; summary of the method: as §1
T47D = assay: Antiproliferative activity against human T47D cells after 48 hrs by sulforhodamine B assay; summary of the method: as §2
MDA-MB-231 = assay: Antiproliferative activity against human MDA-MB-231 cells after 48 hrs by sulforhodamine B assay; details: MDA-MB-231, 48 h; summary of the method: as §1
SNB-75 = assay: Antiproliferative activity against human SNB75 cells after 48 hrs by sulforhodamine B assay; details: SNB-75, 48 h; summary of the method: as §2
TK-10 = assay: Antiproliferative activity against human TK10 cells after 48 hrs by sulforhodamine B assay; details: TK-10, 48 h; summary of the method: as §2
NCI-H460 = assay: Antiproliferative activity against human NCI-H460 cells after 48 hrs by sulforhodamine B assay; details: NCI-H460, 48 h; summary of the method: as §1
NCI-H322M = assay: Antiproliferative activity against human NCI-H322M cells after 48 hrs by sulforhodamine B assay; summary of the method: as §1
RXF 393 = assay: Antiproliferative activity against human RXF393 cells after 48 hrs by sulforhodamine B assay; details: RXF 393, 48 h; summary of the method: as §1
HCT-116 = assay: Antiproliferative activity against human HCT116 cells after 48 hrs by sulforhodamine B assay; details: HCT-116, 48 h; summary of the method: as §1
SNB-19 = assay: Antiproliferative activity against human SNB19 cells after 48 hrs by sulforhodamine B assay; details: SNB-19, 48 h; summary of the method: as §1

For `CN1CCN(CCCn2c(=O)c3sc4ncccc4c3n3nnc(-c4ccccc4)c23)CC1`, the GI50 (DU-145) was 5.89 µM, the LC50 (DU-145) was 25.1 µM and the TGI (DU-145; read-out: pTGI (converted)) was 12.3 µM. It also gave a GI50 [1] of 6.46 µM, an LC50 [1] of 27.5 µM and a TGI ([1]; read-out: pTGI (converted)) of 13.2 µM. The GI50 (NCI-H522) was 7.24 µM, the LC50 (NCI-H522) was 28.8 µM and the TGI (NCI-H522; read-out: pTGI (converted)) was 14.5 µM. For the same compound, the GI50 (COLO 205) was 7.41 µM, the LC50 (COLO 205) was 28.8 µM and the TGI (COLO 205; read-out: pTGI (converted)) was 14.5 µM. It also gave a GI50 (OVCAR-4) of 7.24 µM, an LC50 (concentration killing 50% of cells) (OVCAR-4) of 26.9 µM and a TGI (OVCAR-4; read-out: pTGI (converted)) of 14.1 µM. It also gave a GI50 (Malme-3M) of 9.33 µM, an LC50 (Malme-3M) of 33.9 µM and a TGI (Malme-3M; read-out: pTGI (converted)) of 17.8 µM. For the same compound, the GI50 (CCRF-CEM) was 1.55 µM, the LC50 (CCRF-CEM) was 24.5 µM and the TGI (CCRF-CEM; read-out: pTGI (converted)) was 5.25 µM. For the same compound, the GI50 (MCF7) was 7.76 µM, the LC50 (MCF7) was 29.5 µM and the TGI (MCF7; read-out: pTGI (converted)) was 15.1 µM. It also gave a GI50 (UO-31) of 5.13 µM, an LC50 (UO-31) of 28.2 µM and a TGI (UO-31; read-out: pTGI (converted)) of 12 µM. The GI50 (U-251) was 5.25 µM, the LC50 (U-251) was 24 µM and the TGI (U-251; read-out: pTGI (converted)) was 11.2 µM. The GI50 (HCT-15) was 6.17 µM, the LC50 (HCT-15) was 28.2 µM and the TGI (HCT-15; read-out: pTGI (converted)) was 13.2 µM. The GI50 (SF-295) was 5.62 µM, the LC50 (SF-295) was 26.9 µM and the TGI (SF-295; read-out: pTGI (converted)) was 12.3 µM. It also gave a GI50 (HOP-62) of 8.13 µM, an LC50 (HOP-62) of 28.8 µM and a TGI (HOP-62; read-out: pTGI (converted)) of 15.5 µM. For the same compound, the GI50 (RPMI-8226) was 6.17 µM, the CC50 (RPMI-8226; read-out: pLC50 (the source's name) (converted)) was 40.7 µM and the TGI (RPMI-8226; read-out: pTGI (converted)) was 15.8 µM. The GI50 (HT-29) was 2.88 µM, the LC50 (HT-29) was 23.4 µM and the TGI (HT-29; read-out: pTGI (converted)) was 9.55 µM. It also gave a GI50 (MDA-MB-468) of 6.92 µM, an LC50 (MDA-MB-468) of 28.2 µM and a TGI (MDA-MB-468; read-out: pTGI (converted)) of 13.8 µM. It also gave a GI50 (K562) of 0.871 µM, an LC50 (concentration killing 50% of cells) (K562) of 4.79 µM and a TGI (K562; read-out: pTGI (converted)) of 2.04 µM. It also gave a GI50 (A498) of 0.158 µM, an LC50 (A498) of 21.9 µM and a TGI (A498; read-out: pTGI (converted)) of 9.33 µM. The GI50 (ACHN) was 8.13 µM, the LC50 (50% lethal concentration) (ACHN) was 27.5 µM and the TGI (ACHN; read-out: pTGI (converted)) was 15.1 µM. The GI50 (MOLT-4) was 1.55 µM, the LC50 (MOLT-4) was 21.4 µM and the TGI (MOLT-4; read-out: pTGI (converted)) was 4.9 µM. The GI50 (T47D) was 7.94 µM, the LC50 (T47D) was 31.6 µM and the TGI (T47D; read-out: pTGI (converted)) was 15.8 µM. For the same compound, the GI50 (MDA-MB-231) was 6.92 µM, the LC50 (MDA-MB-231) was 26.9 µM and the TGI (MDA-MB-231; read-out: pTGI (converted)) was 13.5 µM. It also gave a GI50 (SNB-75) of 6.76 µM, an LC50 (concentration killing 50% of starting cells) (SNB-75) of 25.7 µM and a TGI (SNB-75; read-out: pTGI (converted)) of 13.2 µM. The GI50 (TK-10) was 6.92 µM, the LC50 (TK-10) was 26.9 µM and the TGI (TK-10; read-out: pTGI (converted)) was 13.5 µM. It also gave a GI50 (NCI-H460) of 6.92 µM, an LC50 (NCI-H460) of 26.9 µM and a TGI (NCI-H460; read-out: pTGI (converted)) of 13.8 µM. It also gave a GI50 (NCI-H322M) of 6.17 µM, an LC50 (NCI-H322M) of 26.9 µM and a TGI (NCI-H322M; read-out: pTGI (converted)) of 12.9 µM. It also gave a GI50 (RXF 393) of 6.31 µM, an LC50 (RXF 393) of 28.2 µM and a TGI (RXF 393; read-out: pTGI (converted)) of 13.5 µM. It also gave a GI50 (HCT-116) of 5.25 µM, an LC50 (HCT-116) of 26.3 µM and a TGI (HCT-116; read-out: pTGI (converted)) of 11.7 µM. For the same compound, the GI50 (SNB-19) was 8.32 µM, the LC50 (SNB-19) was 29.5 µM and the TGI (SNB-19; read-out: pTGI (converted)) was 15.8 µM.
